Calls of active or inactive are those of the source. No cut-off for these calls is given here.

Series [1] addresses T1, Tumour suppressor p53/oncoprotein Mdm2 (Homo sapiens, UniProt Q00987). The series is described as follows: Inhibition of human MDM2 (1-188 aa) -p53 (1-83 aa) interaction expressed in Escherichia coli after 18 hrs by HTRF assay.
For series [2], the target named is T1, Tumour suppressor p53/oncoprotein Mdm2. The series can be described thus: Inhibition of human MDM2 (1-188 aa) -p53 (1-83 aa) interaction expressed in Escherichia coli after 18 hrs by HTRF assay in presence of 15% human serum.
A short description of series [3]: Clearance in rat at 0.5 mg/kg, iv. Type of series: ADME, organism-based. Set-up: dose 0.5 mg/kg, route intravenous. The settings on record: in vivo.
The subject of series [4] is SJSA-1. The series is described as follows: Antiproliferative activity against human SJSA1 cells after 3 days by EdU incorporation-based HCS assay in presence of 10% human serum. Type of series: functional, cell-based. The settings on record: SJSA-1, 72 h.
A short description of series [5]: Intrinsic clearance in rat hepatocytes assessed per million cells. Type of series: ADME, cell-based, Hepatocyte. Particulars: read-out: CLH.
The nature of series [6]: Clearance in mouse at 1 mg/kg, iv. Type of series: ADME, organism-based. Set-up: dose 1 mg/kg, route intravenous. The settings on record: in vivo.
The nature of series [7]: Oral bioavailability in mouse at 5 mg/kg. Type of series: ADME, organism-based. The settings on record: in vivo.
Series [8] in a line: Oral bioavailability in rat at 2 mg/kg. The series is classed as ADME, organism-based. The settings on record: in vivo.
Series [9] deals with SJSA-1. The series can be described thus: Increase in p21 mRNA expression in tumor of human SJSA1 cells xenografted athymic nude mouse at 100 mg/kg, po as single dose administered 2 weeks post implantation measured 4 hrs post dose relative to vehicle-treated control. Type of series: functional, organism-based. Set-up: dose 100 mg/kg. Put shortly: (§1)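 SJSA-1 osteosarcoma cells were implanted in mice 2 weeks before a single oral dose (100 or 200 mg/kg in one study; 50, 100 or 200 mg/kg in another). Tumour p21 mRNA, a p53 transcriptional target, was measured at several times after dosing and expressed relative to vehicle-treated controls.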

Series [10] relates to SJSA-1. The series can be described thus: Increase in p21 mRNA expression in tumor of human SJSA1 cells xenografted athymic nude mouse compound administered as single oral dose 2 weeks post implantation measured 4 to 8 hrs post dose relative to vehicle-treated control. The series is classed as functional. In outline: as §1
Series [11] deals with SJSA-1. The series can be described thus: Increase in p21 mRNA expression in tumor of human SJSA1 cells xenografted athymic nude mouse at 50 to 200 mg/kg, po administered as single dose 2 weeks post implantation relative to vehicle-treated control. Type of series: functional, organism-based. Put shortly:
as §1

For series [12], the system named is SJSA-1. The series can be described thus: Antitumor activity against human SJSA1 cells xenografted in athymic nude mouse assessed as tumor growth inhibition at 100 mg/kg, po qd administered 2 weeks post implantation relative to vehicle-treated control. The settings on record: SJSA-1, po, 336 h, read-out: TGI.
Series [13] deals with SJSA-1. The series is described as follows: Antitumor activity against human SJSA1 cells xenografted in athymic nude mouse assessed as tumor growth inhibition at 50 mg/kg, po bid administered 2 weeks post implantation relative to vehicle-treated control. Particulars: SJSA-1, po, 336 h, read-out: TGI.
In series [14] the test system is Mus musculus. The series is described as follows: Toxicity in human SJSA1 cells xenografted athymic nude mouse assessed as body weight loss at 200 mg/kg, po qd administered 2 weeks post implantation. The series is classed as organism-based, SJSA-1. More on the design: dose 200 mg/kg, route oral. The settings on record: in vivo, 336 h. Put shortly:
(§2)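 Female athymic nude mice were implanted subcutaneously with 5 × 10⁶ SJSA-1 cells. Oral gavage of vehicle or compound (50, 100 or 200 mg/kg QD; 50 or 100 mg/kg BID) began on day 14, when tumours were about 200 mm³. There were 10 mice per group, and tumours were measured twice weekly.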

Series [15] relates to Mus musculus. The series can be described thus: Toxicity in human SJSA1 cells xenografted athymic nude mouse assessed as body weight loss at 100 mg/kg, po bid administered 2 weeks post implantation. Type of series: organism-based, SJSA-1. Set-up: dose 100 mg/kg, route oral. The settings on record: in vivo, 336 h. In outline:
as §2

Series [16] in a line: Clearance in rat at 0.5 mg/kg, iv. Particulars: in vivo.
Series [17] in a line: Intrinsic clearance in human hepatocytes assessed per million cells. The series is classed as ADME, cell-based, Hepatocyte. The settings on record: read-out: CLH.
Series [18] can be described thus: Half life in rat at 0.5 mg/kg, iv. The series is classed as ADME, organism-based. Particulars: in vivo. Set-up: dose 0.5 mg/kg, route intravenous.
Series [19] in a line: Bioavailability in rat at 0.5 mg/kg, iv. Type of series: ADME, organism-based. Particulars: in vivo.
Series [20] can be described thus: Clearance in mouse. The series is classed as ADME, organism-based. The settings on record: in vivo.
Series [21] can be described thus: Half life in mouse. The series is classed as ADME, organism-based. Particulars: in vivo.

T1 sequence (P04637 whole entry, the tested form may be a part): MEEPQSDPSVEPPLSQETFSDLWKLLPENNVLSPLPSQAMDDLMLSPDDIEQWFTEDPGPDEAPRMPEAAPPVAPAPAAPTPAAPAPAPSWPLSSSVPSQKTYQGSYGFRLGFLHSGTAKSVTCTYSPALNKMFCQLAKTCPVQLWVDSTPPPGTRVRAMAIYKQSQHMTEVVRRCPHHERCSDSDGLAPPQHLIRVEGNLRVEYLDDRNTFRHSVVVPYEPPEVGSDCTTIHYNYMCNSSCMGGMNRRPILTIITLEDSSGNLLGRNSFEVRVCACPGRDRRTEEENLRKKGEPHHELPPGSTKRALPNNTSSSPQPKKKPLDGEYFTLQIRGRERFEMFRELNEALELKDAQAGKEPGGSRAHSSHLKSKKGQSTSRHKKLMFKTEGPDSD
T1 sequence (Q00987 whole entry, the tested form may be a part): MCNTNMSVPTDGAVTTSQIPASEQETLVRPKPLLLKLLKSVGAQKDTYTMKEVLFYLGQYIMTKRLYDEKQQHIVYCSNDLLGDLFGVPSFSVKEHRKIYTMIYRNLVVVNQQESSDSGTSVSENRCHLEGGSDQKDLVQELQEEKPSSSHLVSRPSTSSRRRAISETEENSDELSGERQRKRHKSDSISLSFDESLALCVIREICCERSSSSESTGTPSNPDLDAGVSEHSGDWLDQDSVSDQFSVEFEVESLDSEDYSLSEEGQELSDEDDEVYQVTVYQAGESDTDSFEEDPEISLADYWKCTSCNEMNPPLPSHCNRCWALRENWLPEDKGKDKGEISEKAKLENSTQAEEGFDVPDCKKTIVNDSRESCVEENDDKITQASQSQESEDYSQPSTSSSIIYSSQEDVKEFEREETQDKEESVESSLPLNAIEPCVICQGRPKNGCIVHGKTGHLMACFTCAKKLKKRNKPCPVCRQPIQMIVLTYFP

With `C[C@]1(CC(=O)O)C[C@H](c2cccc(Cl)c2)[C@@H](c2ccc(Cl)cc2)N(c2ccccc2)C1=O`, the half-inhibitory concentration (IC50) turned out to be 4 nM in series [1] and 55 nM in series [2]. In addition, the clearance in series [3] was 40.8 mL/min/kg.
As to `C[C@]1(CC(=O)O)C[C@H](c2cccc(Cl)c2)[C@@H](c2ccc(Cl)cc2)N(c2ccccn2)C1=O`, the IC50 came out at 13 nM in series [1] and 122 nM in [2]. Further, the clearance in series [3] is 36 mL/min/kg.
As for `CC(C)N1C(=O)[C@@](C)(CC(=O)O)C[C@H](c2cccc(Cl)c2)[C@H]1c1ccc(Cl)cc1`, the IC50 with SJSA-1 [4] turned out to be 380 nM. Also, the clearance was 17.3 mL/min/kg in series [3], 17.2 mL/min/kg in series [6] and 17.3 mL/min/kg in series [16]. For the same compound, the hepatocyte CLint in series [5] turned out to be 8.5 µL/min/1e6 cells. The bioavailability in series [7] came out at 32%; in series [8] it was 48%. In addition, the outcome in the series with SJSA-1 [9], in the series on SJSA-1 [10] and with SJSA-1 [11] was Active. In addition, the inhibition in vivo at 100 mg/kg in the series with SJSA-1 [12] came out at 96%. Moreover, the inhibition in vivo at 50 mg/kg with SJSA-1 [13] amounted to 82%. Besides, the Activity result with Mus musculus [14] and with Mus musculus [15] was “Toxic” each time.
As for `CC[C@@H](c1cccc(C)n1)N1C(=O)[C@@](C)(CC(=O)O)C[C@H](c2cccc(Cl)c2)[C@H]1c1ccc(Cl)cc1`, in the series with SJSA-1 [4], the IC50 worked out at 280 nM. Also, the clearance in series [3] was 15.5 mL/min/kg.
For `CC[C@@H](c1ncccc1C)N1C(=O)[C@@](C)(CC(=O)O)C[C@H](c2cccc(Cl)c2)[C@H]1c1ccc(Cl)cc1`, the IC50 stood at 5 nM in series [1], 183 nM in series [2] and 310 nM in the series with SJSA-1 [4].
For `CC[C@@H](c1cc(C)ccn1)N1C(=O)[C@@](C)(CC(=O)O)C[C@H](c2cccc(Cl)c2)[C@H]1c1ccc(Cl)cc1`, in that order: 6 nM, 60 nM and 890 nM.
In the case of `CC[C@@H]([C@@H]1CCCO1)N1C(=O)[C@@](C)(CC(=O)O)C[C@H](c2cccc(Cl)c2)[C@H]1c1ccc(Cl)cc1`, the 50% inhibitory concentration (IC50) with SJSA-1 [4] was 123 nM.
Still for that read-out and setting: the same measure for `CC[C@@H](c1ncccn1)N1C(=O)[C@@](C)(CC(=O)O)C[C@H](c2cccc(Cl)c2)[C@H]1c1ccc(Cl)cc1`: 420 nM; for `CC[C@@H](c1cccc(C2CC2)n1)N1C(=O)[C@@](C)(CC(=O)O)CC(c2cccc(Cl)c2)[C@H]1c1ccc(Cl)cc1` (single isomer, unassigned): 1820 nM.
As to `CC[C@@H]([C@H](C)OC)N1C(=O)[C@@](C)(CC(=O)O)C[C@H](c2cccc(Cl)c2)[C@H]1c1ccc(Cl)cc1`, in the series with SJSA-1 [4], the half-maximal inhibitory concentration (IC50) was determined as 143 nM.
`CC[C@@H](c1cnco1)N1C(=O)[C@@](C)(CC(=O)O)C[C@H](c2cccc(Cl)c2)[C@H]1c1ccc(Cl)cc1`: the half-inhibitory concentration (IC50) in series [1] is 8 nM; in series [2], 36 nM; with SJSA-1 [4], 840 nM.
Turning to `CC[C@@H](c1cccc(Cl)n1)N1C(=O)[C@@](C)(CC(=O)O)C[C@H](c2cccc(Cl)c2)[C@H]1c1ccc(Cl)cc1`, in the series with SJSA-1 [4], the IC50 worked out at 210 nM. In addition, the clearance in series [3] is 20 mL/min/kg.
On to `CC(C)[C@@H](c1ccccn1)N1C(=O)[C@@](C)(CC(=O)O)C[C@H](c2cccc(Cl)c2)[C@H]1c1ccc(Cl)cc1`, for which, in the series with SJSA-1 [4], the IC50 was found to be 290 nM.
For the compound `CC[C@@H](c1ccncc1)N1C(=O)[C@@](C)(CC(=O)O)C[C@H](c2cccc(Cl)c2)[C@H]1c1ccc(Cl)cc1`, the IC50 in the series with SJSA-1 [4] was found to be 460 nM.
For `CCC(CC)N1C(=O)[C@@](C)(CC(=O)O)C[C@H](c2cccc(Cl)c2)[C@H]1c1ccc(Cl)cc1`, the figures for the clearance in series [3], in series [6] and in series [16] were 7.5 mL/min/kg, 16.5 mL/min/kg and 7.5 mL/min/kg, respectively. Besides, the hepatocyte CLint in [5] turned out to be 18.8 µL/min/1e6 cells. The bioavailability turned out to be 42% in series [7] and 38% in series [8]. Further, the Activity entry was “Dose-dependent effect” with SJSA-1 [10] and “tde” in the series with SJSA-1 [11] (TDE = time-dependent effect).
As to `CC[C@@H](c1ccccn1)N1C(=O)[C@@](C)(CC(=O)O)CC(c2cccc(Cl)c2)[C@H]1c1ccc(Cl)cc1` (single isomer, unassigned), the concentration for half-maximal inhibition (IC50) with SJSA-1 [4] is 430 nM. For the same compound, the hepatocyte CLint was 13 µL/min/1e6 cells in [5] and 7 µL/min/1e6 cells in [17]. The half-life in series [18] was 3.5 h; in [21] it was 1.9 h. In addition, in [19], the bioavailability turned out to be 79%. The clearance in series [20] is 51.7 mL/min/kg.
For `C[C@@H](c1ccccn1)N1C(=O)[C@@](C)(CC(=O)O)C[C@H](c2cccc(Cl)c2)[C@H]1c1ccc(Cl)cc1`, the concentration for half-maximal inhibition (IC50) stood at 10 nM in [1], 62 nM in series [2] and 420 nM with SJSA-1 [4].
For the compound `CCC[C@@H](c1ccccn1)N1C(=O)[C@@](C)(CC(=O)O)C[C@H](c2cccc(Cl)c2)[C@H]1c1ccc(Cl)cc1`, in the series with SJSA-1 [4], the half-inhibitory concentration (IC50) was 990 nM. In addition, in series [3], the clearance is 3.33 mL/min/kg. Besides, the half-life in [18] was 6.9 h.
Regarding `CC[C@@H](c1ccc(C)cn1)N1C(=O)[C@@](C)(CC(=O)O)CC(c2cccc(Cl)c2)[C@H]1c1ccc(Cl)cc1` (single isomer, unassigned), the concentration for half-maximal inhibition (IC50) stood at 7 nM in series [1], 123 nM in series [2] and 900 nM in the series with SJSA-1 [4].

(Values after ChEMBL document CHEMBL3351557, “Discovery of Potent and Simplified Piperidinone-Based Inhibitors of the MDM2-p53 Interaction” (ACS Med Chem Lett, 2014).)
